# Activity calls are given as the source filed them. The rule behind the calls is not given here. Numbered stars: 1 amine (or outer) side, 2 acyl side, 3 side chain; on linkers, the order of the positions; unused ones are H or OH. Bridge positions count the residues as written; N and C are the ends. Square brackets hold non-standard residues; d marks the D form. Peptide text beside a SMILES is read from it. X1 = O=C(O)CN(CCN[*:1])CCn1cc(CCC(=O)[*:2])nn1; NMeA = CN[C@@H](C)C(=O)O
# Legend:
# [1] = tested on: Mus musculus; experiment: Toxicity in human MDA-MB-231 cells xenografted athymic (nu+/nu+) Balb/C mouse assessed as weight loss at 5 to 50 mg/kg, ip dosed every 3 days for total of 5 administrations; format: organism-based; design: dose 5-50 mg/kg, route intraperitoneal; conditions: in vivo, 72 h
# How it was run: (§1)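 Nude mice carrying subcutaneous MDA-MB-231 tumors staged to 100−150 mm3 were dosed intraperitoneally q3d × 5. Morbidity and body weight loss were monitored throughout the dosing regimen.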
# [2] = Antitumor activity against human A875 cells xenografted in athymic (nu+/nu+) Balb/C mouse assessed as tumor growth inhibition at 50 mg/kg, ip dosed every 3 days for total of 5 administrations; format: functional; conditions: 72 h, route intraperitoneal, read-out: TGI
# How it was run: (§2)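 Tumor fragments or cells were implanted subcutaneously in athymic nude mice. Once tumors were staged to 100−150 mm3, mice were dosed intraperitoneally every 3 days for 5 doses (q3d × 5).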
# [3] = tested on: A875; experiment: Antitumor activity against human A875 cells xenografted in athymic (nu+/nu+) Balb/C mouse assessed as tumor growth inhibition at 50 mg/kg, ip dosed every 3 days for total of 5 administrations and measured on day 12 after last dose; format: functional, organism-based; design: dose 50 mg/kg; how it was run: as §2
# [4] = Inhibition of XIAP BIR2 (124 to 240 residues) C202A/C213G mutant (unknown origin) incubated for 60 mins by biotinylated SMAC peptide Alpha-screen assay; design: species or system Homo sapiens
# [5] = tested on: MDA-MB-231; experiment: Antiproliferative activity against human MDA-MB-231 cells assessed as inhibition of cell proliferation after 72 hrs by MTS assay; format: functional, cell-based; conditions: MDA-MB-231, 72 h
# [6] = Antiproliferative activity against human A875 cells assessed as inhibition of cell proliferation after 72 hrs by MTS assay; format: functional, cell-based; conditions: A875, 72 h
# [7] = tested on: A549; experiment: Antiproliferative activity against human A549 cells assessed as inhibition of cell proliferation after 72 hrs by MTS assay; format: functional, cell-based; conditions: A549, 72 h
# [8] = Half life in Balb/C mouse at 1 mg/kg, iv administered as single dose by LC-MS/MS method; format: ADME, organism-based; design: dose 1 mg/kg, route intravenous; conditions: in vivo
# How it was run: (§3)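 Mice received one intravenous dose, and parent compound levels in blood were monitored over time. Plasma pharmacokinetic parameters were derived from these concentration–time profiles.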
# [9] = Mean residence time in Balb/C mouse at 1 mg/kg, iv administered as single dose by LC-MS/MS method; format: ADME, organism-based; design: dose 1 mg/kg, route intravenous; conditions: in vivo; how it was run: as §3
# [10] = Volume of distribution at steady state in Balb/C mouse at 1 mg/kg, iv administered as single dose by LC-MS/MS method; format: ADME, organism-based; design: dose 1 mg/kg, route intravenous; conditions: in vivo, read-out: Vdss; how it was run: as §3
# [11] = tested on: Mus musculus; experiment: AUClast in Balb/C mouse at 1 mg/kg, iv administered as single dose by LC-MS/MS method; format: ADME, organism-based, Plasma; design: time 0 - last, dose 1 mg/kg, route intravenous; conditions: in vivo; how it was run: as §3
# [12] = tested on: MDA-MB-231; experiment: Antitumor activity against human MDA-MB-231 cells xenografted in athymic (nu+/nu+) Balb/C mouse assessed as tumor growth inhibition at 5 mg/kg, ip dosed every 3 days for total of 5 administrations; format: functional, organism-based; design: dose 5 mg/kg; how it was run: as §2
# [13] = tested on: MDA-MB-231; experiment: Antitumor activity against human MDA-MB-231 cells xenografted in athymic (nu+/nu+) Balb/C mouse assessed as tumor growth inhibition at 20 mg/kg, ip dosed every 3 days for total of 5 administrations; format: functional, organism-based; design: dose 20 mg/kg; how it was run: as §2
# [14] = tested on: MDA-MB-231; experiment: Antitumor activity against human MDA-MB-231 cells xenografted in athymic (nu+/nu+) Balb/C mouse assessed as tumor growth inhibition at 50 mg/kg, ip dosed every 3 days for total of 5 administrations; format: functional; conditions: MDA-MB-231, ip, 72 h, route intraperitoneal, read-out: TGI; how it was run: as §2
# [15] = tested on: Mus musculus; experiment: Toxicity in human MDA-MB-231 cells xenografted athymic (nu+/nu+) Balb/C mouse assessed as mouse morbidity at 5 to 50 mg/kg, ip dosed every 3 days for total of 5 administrations; format: organism-based; design: dose 5-50 mg/kg, route intraperitoneal; conditions: in vivo, 72 h; how it was run: as §1
# [16] = biological target: E3 ubiquitin-protein ligase XIAP (Homo sapiens, UniProt P98170); experiment: Inhibition of XIAP BIR3 (241 to 356 residues) (unknown origin) incubated for 60 mins by fluoresceinated modified SMAC peptide based fluorescence polarization assay
# Sequence of E3 ubiquitin-protein ligase XIAP (P98170 whole entry, looked up, the tested form may be a part): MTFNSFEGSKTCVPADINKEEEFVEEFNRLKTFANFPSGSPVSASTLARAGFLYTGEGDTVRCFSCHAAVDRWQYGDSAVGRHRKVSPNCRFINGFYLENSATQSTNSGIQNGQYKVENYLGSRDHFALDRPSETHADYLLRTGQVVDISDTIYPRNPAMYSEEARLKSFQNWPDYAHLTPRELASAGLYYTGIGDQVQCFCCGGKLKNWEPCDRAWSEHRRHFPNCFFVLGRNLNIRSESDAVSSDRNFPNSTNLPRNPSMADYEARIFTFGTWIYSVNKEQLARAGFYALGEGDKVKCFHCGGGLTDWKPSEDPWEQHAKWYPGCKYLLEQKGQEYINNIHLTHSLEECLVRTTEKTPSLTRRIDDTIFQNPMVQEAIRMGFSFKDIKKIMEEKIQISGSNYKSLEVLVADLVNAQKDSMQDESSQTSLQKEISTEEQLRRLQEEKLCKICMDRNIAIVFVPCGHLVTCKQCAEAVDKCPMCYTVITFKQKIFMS
# [17] = biological target: BIR2 domain of XIAP (Homo sapiens, UniProt P98170, C202A/C213G); experiment: Inhibition of XIAP BIR2-3 (124 to 356 residues) C202A/C213G mutant (unknown origin) in human THP1 cells using fluoresceinated caspase-3 substrate by caspase-3 rescue assay; format: cell-based, THP-1
# Sequence of BIR2 domain of XIAP (P98170 whole entry C202A/C213G, looked up, the tested form may be a part): as the sequence (P98170 whole entry, looked up, the tested form may be a part) above, with C202A, C213G counted along it
# [18] = Half life in Balb/C mouse at 0.2 mg/kg, iv administered as single dose by LC-MS/MS method; format: ADME, organism-based; design: dose 0.2 mg/kg, route intravenous; conditions: in vivo; how it was run: as §3
# [19] = Mean residence time in Balb/C mouse at 0.2 mg/kg, iv administered as single dose by LC-MS/MS method; format: ADME, organism-based; design: dose 0.2 mg/kg, route intravenous; conditions: in vivo; how it was run: as §3
# [20] = Volume of distribution at steady state in Balb/C mouse at 0.2 mg/kg, iv administered as single dose by LC-MS/MS method; format: ADME, organism-based; design: dose 0.2 mg/kg, route intravenous; conditions: in vivo, read-out: Vdss; how it was run: as §3
# [21] = tested on: Mus musculus; experiment: AUClast in Balb/C mouse at 0.2 mg/kg, iv administered as single dose by LC-MS/MS method; format: ADME, organism-based, Plasma; design: dose 0.2 mg/kg, route intravenous, time 0 - last; conditions: in vivo; how it was run: as §3
SMILES,IC50 [4] [nM],IC50 [5] [nM],IC50 [7] [nM],IC50 [16] [nM],EC50 [17] [nM],IC50 [6] [nM],other results
CN[C@@H](C)C(=O)N[C@H]1Cc2ccc(cc2)OCc2cn(nn2)CCOc2ccc(cc2)C[C@H](C(=O)O)NC(=O)[C@H](Cc2ccccc2)NC(=O)[C@@H]2CCCN2C1=O,7990,–,–,2880,–,–,–
CN[C@@H](C)C(=O)N[C@H](C(=O)N1C[C@@H]2C[C@H]1C(=O)N[C@@H](Cc1ccccc1)C(=O)N[C@H](C(=O)O)Cc1ccc(cc1)NC(=O)CCc1cn2nn1)C(C)C,1970,–,–,110,6700,–,–
CN[C@@H](C)C(=O)N[C@H]1CCCCNC(=O)CCc2cn(nn2)CCN(CC(=O)O)CCNC(=O)[C@H](Cc2ccccc2)NC(=O)[C@@H]2CCCN2C1=O (H-[NMeA]KPF[X1]; lactam 2-C),> 18800,–,–,900,–,–,–
CN[C@@H](C)C(=O)N[C@H](C(=O)N1C[C@@H]2C[C@H]1C(=O)N[C@@H](Cc1ccc3ccccc3c1)C(=O)N[C@H](C(=O)O)Cc1ccc(cc1)OCc1cn(nn1)[C@H]1C[C@@H](C(=O)N[C@@H](Cc3ccc4ccccc4c3)C(=O)N[C@H](C(=O)O)Cc3ccc(cc3)OCc3cn2nn3)N(C(=O)[C@@H](NC(=O)[C@H](C)NC)C2CCCCC2)C1)C1CCCCC1,740,14,> 25000,–,–,84,half-life [18]: 1.9 h; MRT [19]: 2.5 h; Vd [20]: 0.7 L/kg; AUClast [21]: 457 ng·h/mL
CN[C@@H](C)C(=O)N[C@H](C(=O)N1C[C@@H]2C[C@H]1C(=O)N[C@@H](Cc1ccc3ccccc3c1)C(=O)N[C@H](C(=O)O)Cc1ccc(cc1)OCc1cn2nn1)C(C)(C)C,827,–,–,214,–,–,–
CN[C@@H](C)C(=O)N[C@H](C(=O)N1C[C@@H]2C[C@H]1C(=O)N[C@@H](Cc1ccccc1)C(=O)N[C@@H](C(=O)O)Cc1ccc(cc1)NC(=O)CCc1cn2nn1)C(C)C,> 18800,–,–,232,–,–,–

# Stronger by IC50 [4], values ahead:
IC50 [4] [nM],IC50 [5] [nM],IC50 [7] [nM],IC50 [16] [nM],EC50 [17] [nM],SMILES,IC50 [6] [nM],other results
97,26,> 25000,–,–,CN[C@@H](C)C(=O)N[C@H](C(=O)N1C[C@@H]2C[C@H]1C(=O)N[C@@H](Cc1ccc3ccccc3c1)C(=O)N[C@H](C(=O)O)Cc1ccc(cc1)OCc1cn(nn1)[C@H]1C[C@@H](C(=O)N[C@@H](Cc3ccc4ccccc4c3)C(=O)N[C@H](C(=O)O)Cc3ccc(cc3)OCc3cn2nn3)N(C(=O)[C@@H](NC(=O)[C@H](C)NC)C(C)(C)C)C1)C(C)(C)C,77,Activity [1]: Non-toxic; inhibition in vivo at 50 mg/kg [2]: 148%; TGI [3]: Active; half-life [8]: 0.85 h; MRT [9]: 0.79 h; Vd [10]: 0.34 L/kg; AUClast [11]: 1550 ng·h/mL; TGI [12]: inactive; TGI [13]: inactive; inhibition in vivo at 50 mg/kg [14]: 78%; Activity [15]: Non-toxic
139,12500,> 25000,160,1400,CN[C@@H](C)C(=O)N[C@H](C(=O)N1C[C@@H]2C[C@H]1C(=O)N[C@@H](Cc1ccccc1)C(=O)N[C@H](C(=O)O)Cc1ccc(cc1)OCc1cn2nn1)C(C)C,> 10000,–
3,2940,> 25000,68,45,CN[C@@H](C)C(=O)N[C@H](C(=O)N1C[C@@H]2C[C@H]1C(=O)N[C@@H](Cc1ccccc1)C(=O)N[C@H](C(=O)O)Cc1ccc(cc1)OCc1cn(nn1)[C@H]1C[C@@H](C(=O)N[C@@H](Cc3ccccc3)C(=O)N[C@H](C(=O)O)Cc3ccc(cc3)OCc3cn2nn3)N(C(=O)[C@@H](NC(=O)[C@H](C)NC)C(C)C)C1)C(C)C,4220,–

# Reference: ChEMBL document CHEMBL3414571, “The discovery of macrocyclic XIAP antagonists from a DNA-programmed chemistry library, and their optimization to give lead compounds with in vivo antitumor activity” (J Med Chem, 2015)
